# Results gathered from unrelated publications.
# Compare with care: the assays were run in different laboratories.
# Target: Serine/threonine-protein kinase N1 (PKN1, Homo sapiens, UniProt Q16512)
SMILES,test,setting,quantity,result
CCCCN(CCCC)C(=O)CN1C[C@H](c2cc(OC)c3c(c2)OCO3)[C@@H](C(=O)O)[C@@H]1CC(C)(C)CCC,"cell-free assay, competition with immobilised ligand",1 µM,remaining binding,100%
CC(C)(O)[C@H]1CC[C@H](Nc2ccc3ncc(-c4cccc(C(F)(F)F)c4)n3n2)CC1,"enzyme activity, inhibitor",1 µM,remaining activity,65.5%
CO[C@H]1C[C@@H]2CC[C@@H](C)[C@@](O)(O2)C(=O)C(=O)N2CCCC[C@H]2C(=O)O[C@H]([C@H](C)C[C@@H]2CC[C@@H](OP(C)(C)=O)[C@H](OC)C2)CC(=O)[C@H](C)/C=C(\C)[C@@H](O)[C@@H](OC)C(=O)[C@H](C)C[C@H](C)/C=C/C=C/C=C/1C,"enzyme activity, inhibitor",1 µM,activity vs control,104%
CN(C)C1CCN(CC#Cc2nn(C3CCCC3)c3nc(NCc4ccccc4)ncc23)C1 (centres unmarked),"enzyme activity, inhibitor, FRET",0.1 µM,inhibition,-1%
O=C(NCc1ncc(C(F)(F)F)cc1Cl)c1ccc2c(c1)C1(CCS(=O)(=O)CC1)[C@H](C1CC1)N2S(=O)(=O)c1ccc(F)cc1,"cell-free assay, competition with immobilised ligand",1 µM,remaining binding,100%
c1ccc(CNc2nc(N3CCOc4ccccc43)nc3c2CCCC3)cc1,"target engagement in cells, inhibitor, chemoproteomics",20 mM,inhibition,1.6%
S=C(NCc1ccc2c(c1)OCO2)N1CCN(c2ncnc3c2oc2ccccc23)CC1,"enzyme activity, inhibitor",1 µM,activity vs control,98%
O=C(CSc1nc2nccnc2c(=O)n1CCc1ccccc1)Nc1nccs1,"enzyme activity, inhibitor",10 µM,inhibition,4%
CCCS(=O)(=O)Nc1ccc(F)c(C(=O)c2c[nH]c3ncc(-c4ccc(Cl)cc4)cc23)c1F,"enzyme activity, inhibitor",1 µM,inhibition,< 10%
CC(=O)N1CCC(c2ccc(C(=O)NC3=NCCN3)cc2C(F)(F)F)CC1,"cell-free assay, competition with immobilised ligand",1 µM,remaining binding,100%
C[C@@H]1CN(CC(=O)Nc2ccc3c(c2)Cc2cccc(-c4cc(=O)cc(N5CCOCC5)o4)c2S3)C[C@H](C)O1,"enzyme activity, inhibitor",1 µM,activity vs control,79%
Cc1ccc(NC(=O)c2ccc(CN3CCN(C)CC3)cc2)cc1Nc1nc(-c2cccnc2)cs1,cell-free assay,0.5 µM,remaining signal,99.3%
Cc1ccc2c(=O)c3ccccc3n(CCCN)c2c1C.O=C(O)/C=C\C(=O)O,"enzyme activity, inhibitor",1 µM,activity vs control,64%
C#Cc1cccc(Nc2ncnc3cc(OCCOC)c(OCCOC)cc23)c1,cell-free assay,0.5 µM,remaining signal,108%
CCC(=O)N1CCN(c2ccc(-n3c(=O)ccc4cnc5ccc(-c6cnc7ccccc7c6)cc5c43)cc2C(F)(F)F)CC1,"enzyme activity, inhibitor",1 µM,activity vs control,97%
C[C@@H]1CN(c2cc(-c3n[nH]c4ccc(OC5(C)CC5)cc34)ncn2)C[C@H](C)O1,"cell-free assay, competition with immobilised ligand",0.1 µM,remaining binding,91%
Cl.Cl.c1cc(-c2cnn3cc(-c4ccc(OCCN5CCCCC5)cc4)cnc23)ccn1,"enzyme activity, inhibitor",1 µM,activity vs control,32%
COc1ccc2c(c1)O[C@H](c1ccc(OC)c(OC)c1)C[C@@H]2NC(=O)C1(c2ccc3c(c2)OC(F)(F)O3)CC1,"cell-free assay, competition with immobilised ligand",1 µM,remaining binding,100%
Cc1sc(C(=O)NC2COC2)cc1-n1cc(NC(=O)Nc2c(F)cccc2Cl)cn1,"enzyme activity, inhibitor",10 µM,remaining activity,76.8%
CS(=O)(=O)NCC[C@H](NC(=O)c1cncc2c1cnn2-c1ccc(F)cc1)c1ccnc(S(C)(=O)=O)c1,"cell-free assay, competition with immobilised ligand",1 µM,remaining binding,100%
Cn1c2c(c3ccc(Cl)c(Cl)c31)C(C#N)C1(CCOCC1)NC2=O (centres unmarked),"thermal stability, DSF",10 µM,ΔTm,0.2 °C
O=C(Nc1cnn2ccc(N3CCC[C@@H]3c3cc(F)ccc3F)nc12)N1CC[C@H](O)C1,"enzyme activity, inhibitor",1 µM,activity vs control,94%
CCCOc1ccc([C@H]2[C@H](C(=O)O)[C@@H](c3ccc4c(c3)OCO4)CN2CC(=O)Nc2c(CC)cccc2CC)cc1,"cell-free assay, competition with immobilised ligand",1 µM,remaining binding,87%
